Screening data deposited in PubChem by several laboratories.
Only some compounds are listed: those with a hit (about 3% of all), similar ones and a draw of the others.
Lipid droplet: modulators of hepatic lipid droplet formation; AML12 mouse hepatocytes, oleate lipid droplets, BODIPY imaging; inhibition, % at 6.5 µM; 0.4% of 240,000 active; AID 1656;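 active means lipid droplet intensity inhibited by at least 50%, with more than 500 cells counted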
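Material – AML12 mouse liver cells · Also added – oleate loading, 100 µM · Compound dosing – 6.5 µM single-point dosing · Times – overnight treatment with compound plus oleate · Measured by – fluorescence imaging, 20x objective, two fields per well · Read-out – percent inhibition of filter-corrected integrated lipid droplet intensity per well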
GC-B act: GC-B (human) receptor activation. HEK293-GC-B cells, CNP EC30, cGMP TR-FRET; 0% at EC30 CNP, 100% saturating CNP. activation, % at 10 µM. 0.11% of 370,000 active;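 active means activation at 10 µM reaching about 35% in either raw or pattern-adjusted values, limit read from the data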
NR3A LBD binder: NR3A (human) ligand-binding domain modulation; NR3A LBD differential scanning fluorimetry, Tm shift; 0% = protein alone, 100% = glycine-bound protein; Tm shift relative to glycine control, % at 25 µM; 2.5% of 340,000 active; AID 1259313;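 active means melting temperature shift of at least 10% of the positive control shift, at one fixed dose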
GC-A act: GC-A (human) enzyme activation | P16066 | HEK293 GC-A cells, cGMP TR-FRET, EC30 ANP; 0% at EC30 ANP, 100% saturating ANP | activation, % at 10 µM | 0.14% of 370,000 active; in the data active means activation above about 40%
aDG glyco act: alpha-DG glycosylation activation; AID 624168; activation, % at 10 µM; 0.22% of 360,000 active; Pro5-aDG cells, alpha-DG glycosylation AlphaScreen (IIH6); 0% Pro5, 100% B10-LARGE cell signal;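 active means activation of at least 8% versus controls, or a plate z-score of at least 8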;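 further: Pro5 are CHO cells carrying HIG-tagged alpha-DG that lacks glycosylation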
GASC-1 inh: inhibitors of human GASC-1 (JMJD2C) demethylase; Q9H3R0; inhibition, % at 2.35 µM; 0.069% of 330,000 active; AID 2099; GST-JMJD2C(1-420) H3K9me3 demethylation, DELFIA europium;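 active means more than half of a compound's replicate wells show inhibition beyond 50%, single wells judged on their own value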;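 further: signal counts dimethyl H3K9 product captured on neutravidin plate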
Hits are given with their value.

CCCN(CCC)Cc1c(C(=O)N/N=C/c2cccs2)nnn1-c1nonc1N was read as Lipid droplet inactive, GC-B act inactive, NR3A LBD binder inactive, GC-A act inactive, aDG glyco act inactive and GASC-1 inh inactive.
Screening CN(C)S(=O)(=O)c1cccc(-c2nn(-c3ccccc3)cc2/C=C2\SC(=S)NC2=O)c1 returned Lipid droplet inactive, GC-B act inactive, NR3A LBD binder 11, GC-A act inactive, aDG glyco act inactive and GASC-1 inh inactive.
COc1ccc(S(=O)(=O)N(C)C[C@H]2Oc3c(NC(=O)Nc4ccccc4)cccc3C(=O)N([C@H](C)CO)C[C@@H]2C)cc1 was read as GC-B act inactive, NR3A LBD binder inactive, GC-A act inactive and aDG glyco act inactive.
Screening CCOC(=O)c1ccc(N2C(=O)c3n[nH]c(C)c3C2c2ccccn2)cc1 (stereo unspecified) returned GC-B act inactive, NR3A LBD binder inactive, GC-A act inactive, aDG glyco act 4.6 and GASC-1 inh inactive.
CCOC(=O)c1ccc(N2C(=O)c3n[nH]c(-c4ccco4)c3C2c2ccc([N+](=O)[O-])cc2)cc1 (stereo unspecified) was read as Lipid droplet inactive, GC-B act inactive, NR3A LBD binder 27, GC-A act inactive, aDG glyco act inactive and GASC-1 inh inactive.
`O=C(Cn1c2c(sc1=O)C1c3ccccc3OCC1CS2)Nc1ccc(Cl)cc1` (stereo unspecified) gave Lipid droplet inactive, GC-B act inactive, NR3A LBD binder 13, GC-A act inactive, aDG glyco act inactive and GASC-1 inh inactive.
`NCCCNc1nc(N)c([N+](=O)[O-])c(NC2CCCCC2)n1` gave Lipid droplet inactive, GC-B act inactive, NR3A LBD binder inactive, GC-A act inactive, aDG glyco act inactive and GASC-1 inh inactive.
For CCOC(=O)CCCNC(=O)OCCCN1CCC2(CCC(c3ccccc3)CC2)C1=O (stereo unspecified) the results were GC-B act inactive and GC-A act inactive.
`N#Cc1cccc(N=c2ssnc2Cl)c1` gave GC-B act inactive, NR3A LBD binder 27, GC-A act inactive and GASC-1 inh inactive.
Screening Cc1ccc(NC(=O)c2ccc(NC(=O)c3ccccc3)cc2)cc1C returned Lipid droplet inactive, GC-B act inactive, NR3A LBD binder 17, GC-A act inactive, aDG glyco act inactive and GASC-1 inh inactive.
For CCn1c(CNC(=O)c2ccco2)nnc1SCC(=O)Nc1cc(F)ccc1C the results were Lipid droplet inactive, GC-B act inactive, NR3A LBD binder inactive, GC-A act inactive, aDG glyco act inactive and GASC-1 inh inactive.
COC(=O)C[C@H]1C=C[C@H](NC(=O)Nc2ccccc2OC)[C@@H](CO)O1 was read as GC-B act inactive, GC-A act inactive and aDG glyco act inactive.
`COC(=O)c1cc2c(c3c4ccccc4n(S(=O)(=O)c4ccccc4)c13)C(=O)N(Cc1ccc(C(F)(F)F)cc1)C2` gave GC-B act inactive and GC-A act inactive.
For CCOC(=O)c1cnc(-c2ccccc2)nc1Oc1cccc(Cl)c1 the results were GC-B act inactive, NR3A LBD binder 14, GC-A act inactive, aDG glyco act inactive and GASC-1 inh inactive.
Screening O=C(NNC(=O)C1CCN(S(=O)(=O)c2ccccc2)CC1)c1ccccc1O returned Lipid droplet inactive, GC-B act inactive, NR3A LBD binder inactive, GC-A act inactive, aDG glyco act inactive and GASC-1 inh 94.
CN1CCN(CCNC(=O)c2ccc3nc(-c4ccc(F)cc4)c(-c4ccc(F)cc4)nc3c2)CC1 was read as Lipid droplet inactive, GC-B act inactive, NR3A LBD binder inactive, GC-A act inactive, aDG glyco act 8.0 and GASC-1 inh inactive.
CCOC(=O)c1ccc(NC(=S)NN)cc1 was read as Lipid droplet inactive, GC-B act inactive, NR3A LBD binder inactive, GC-A act inactive, aDG glyco act inactive and GASC-1 inh inactive.
For Cc1ccc(C(=O)CSc2ccccn2)cc1 the results were GC-B act inactive, NR3A LBD binder 11, GC-A act inactive, aDG glyco act inactive and GASC-1 inh inactive.
Screening O=[N+]([O-])c1ccc(NCCCN2CCC(C(O)(c3ccccc3)c3ccccc3)CC2)cc1 returned GC-B act inactive and GC-A act inactive.
Screening O=C(Nc1cccc([N+](=O)[O-])c1)c1cc(S(=O)(=O)N2CCOCC2)cs1 returned Lipid droplet inactive, GC-B act inactive, NR3A LBD binder 22.4, GC-A act inactive, aDG glyco act inactive and GASC-1 inh inactive.
Screening Cn1c(N)c(C(=O)COC(=O)c2cc(C3CC3)nc3ccccc23)c(=O)n(C)c1=O returned Lipid droplet inactive, GC-B act 36.2, NR3A LBD binder inactive, GC-A act inactive, aDG glyco act inactive and GASC-1 inh inactive.
For O=C(Nc1ccc(-c2nc3cccnc3s2)cc1)c1ccc(Br)o1 the results were Lipid droplet inactive, GC-B act inactive, NR3A LBD binder 20, GC-A act inactive, aDG glyco act inactive and GASC-1 inh inactive.
O=C(O)c1ccc(NS(=O)(=O)c2ccc(C(=O)Nc3ccccc3)cc2)cc1 was read as Lipid droplet inactive, GC-B act inactive, NR3A LBD binder 17, GC-A act inactive, aDG glyco act inactive and GASC-1 inh inactive.
`O=C(Cn1nc(-c2ccccc2)c2ccccc21)Oc1ccccc1` gave GC-B act inactive and GC-A act inactive.
`Cc1nn(C)c(C(=O)Nc2cccc(CN3CCOCC3)c2)c1Br` gave Lipid droplet inactive, GC-B act inactive, NR3A LBD binder inactive, GC-A act inactive, aDG glyco act inactive and GASC-1 inh inactive.
For O=C(C1CC1)n1ccc2ccc(-c3ccc4ccn(Cc5ccccc5)c4c3)cc21 the results were GC-B act inactive and GC-A act inactive.
`CCOc1ccc(CCNC(=O)COC(=O)C2=NNC(=O)CC2)cc1OCC` gave GC-B act inactive, NR3A LBD binder inactive, GC-A act inactive, aDG glyco act inactive and GASC-1 inh inactive.
`CCCCOC(=O)c1c(C)oc2ccc(NS(=O)(=O)c3ccc4c5c(cccc35)C(=O)N4)cc12` gave Lipid droplet inactive, GC-B act inactive, NR3A LBD binder 15, GC-A act inactive, aDG glyco act inactive and GASC-1 inh inactive.
`Cc1ccc(NC(=O)CSc2nnc(NC(=O)c3ccco3)s2)cc1` gave Lipid droplet inactive, GC-B act inactive, NR3A LBD binder 12.5, GC-A act inactive, aDG glyco act inactive and GASC-1 inh inactive.
`O=C(NCc1ccccn1)c1ccco1` gave Lipid droplet inactive, GC-B act inactive, NR3A LBD binder inactive, GC-A act inactive, aDG glyco act inactive and GASC-1 inh inactive.
